Calls of active or inactive are those of the source. No cut-off for these calls is given here.
Tests used:
Assay type in all cases: nucleic-acid assay
Nucleic Acid [1] = assay: Binding affinity to FAM-tagged 27 mer RNA hairpin loop assessed as crosslinking at 10 uM by PAGE
How it was run: (§1)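 Reactive ODN at 10 µM with 1 µM FAM-labeled target DNA or RNA in 100 mM NaCl, 50 mM MES pH 5 plus RNase OUT, mixed at 0 °C and then incubated at 37 °C. Reactions were stopped at set times with formamide/EDTA/bromophenol blue buffer. Products were resolved on 15% denaturing polyacrylamide gel with 7 M urea, and FAM band intensities were quantified to give crosslinking yield.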

Nucleic Acid [2] = assay: Binding affinity to r-(ACGUGAAUUGUUCAACAGUAUGGGCAU)-RNA assessed as melting temperature at 1.5 uM by UV-visible spectrophotometry
How it was run: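 Each strand at 1.5 µM: ODN plus complementary 27-mer RNA in 100 mM NaCl, 50 mM MES pH 5. Samples were heated at 85 °C for 10 min and cooled slowly. Melting curves were recorded at 260 nm while warming 20 to 80 °C at 1.0 °C/min to obtain Tm.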

Nucleic Acid [3] = assay: Binding affinity to FAM-tagged r-(CAAGCGGAGAAAYUAAUUGCGGGUCGC)-RNA assessed as crosslinking at 10 uM by alkylation method; how it was run: as §1

| Structure (SMILES) | Activity (Nucleic Acid [1]) | Tm (Nucleic Acid [2]) | Activity (Nucleic Acid [3]) |
| --- | --- | --- | --- |
| CSCCc1nc(N)nc2c1ncn2CC[C@H]1C[C@H](OP(=O)(O)OC[C@H]2O[C@@H](n3cc(C)c(=O)[nH]c3=O)C[C@@H]2OP(=O)(O)OC[C@H]2O[C@@H](n3cc(C)c(=O)[nH]c3=O)C[C@@H]2OP(=O)(O)OC[C@H]2O[C@@H](n3cnc4c(=O)[nH]c(N)nc43)[C@H](O)[C@@H]2OP(=O)(O)OC[C@H]2O[C@@H](n3cnc4c(N)ncnc43)[C@H](O)[C@@H]2OP(=O)(O)OC[C@H]2O[C@@H](n3cnc4c(=O)[nH]c(N)nc43)[C@H](O)[C@@H]2OP(=O)(O)OC[C@H]2O[C@@H](n3ccc(N)nc3=O)[C@H](O)[C@@H]2OP(=O)(O)OC[C@H]2O[C@@H](n3cnc4c(N)ncnc43)[C@H](O)[C@@H]2OP(=O)(O)OC[C@H]2O[C@@H](n3cnc4c(N)ncnc43)[C@H](O)[C@@H]2OP(=O)(O)OC[C@H]2O[C@@H](n3cc(C)c(=O)[nH]c3=O)C[C@@H]2OP(CCC#N)N(C(C)C)C(C)C)[C@@H](COP(=O)(O)O[C@H]2C[C@H](n3cc(C)c(=O)[nH]c3=O)O[C@@H]2COP(=O)(O)O[C@H]2[C@@H](O)[C@H](n3ccc(N)nc3=O)O[C@@H]2COP(=O)(O)O[C@H]2[C@@H](O)[C@H](n3cnc4c(N)ncnc43)O[C@@H]2COP(=O)(O)O[C@H]2C[C@H](n3cc(C)c(=O)[nH]c3=O)O[C@@H]2COP(=O)(O)O[C@H]2[C@@H](O)[C@H](n3cnc4c(N)ncnc43)O[C@@H]2COP(=O)(O)O[C@H]2[C@@H](O)[C@H](n3ccc(N)nc3=O)O[C@@H]2COP(=O)(O)O[C@H]2[C@@H](O)[C@H](n3ccc(N)nc3=O)O[C@@H]2COP(=O)(O)O[C@H]2[C@@H](O)[C@H](n3ccc(N)nc3=O)O[C@@H]2COP(=O)(O)O[C@H]2[C@@H](O)[C@H](n3cnc4c(=O)[nH]c(N)nc43)O[C@@H]2COP(=O)(O)O[C@H]2C[C@H](n3cc(C)c(=O)[nH]c3=O)O[C@@H]2COP(=O)(O)O[C@H]2[C@@H](O)[C@H](n3cnc4c(N)ncnc43)O[C@@H]2CO)O1 (some centres not stated) | – | 49.7 °C | inactive |
| Cc1cn([C@H]2C[C@H](OP(CCC#N)N(C(C)C)C(C)C)[C@@H](COP(=O)(O)O[C@H]3[C@@H](O)[C@H](n4cnc5c(N)ncnc54)O[C@@H]3COP(=O)(O)O[C@H]3[C@@H](O)[C@H](n4cnc5c(N)ncnc54)O[C@@H]3COP(=O)(O)O[C@H]3[C@@H](O)[C@H](n4ccc(N)nc4=O)O[C@@H]3COP(=O)(O)O[C@H]3[C@@H](O)[C@H](n4cnc5c(=O)[nH]c(N)nc54)O[C@@H]3COP(=O)(O)O[C@H]3[C@@H](O)[C@H](n4cnc5c(N)ncnc54)O[C@@H]3COP(=O)(O)O[C@H]3[C@@H](O)[C@H](n4cnc5c(=O)[nH]c(N)nc54)O[C@@H]3COP(=O)(O)O[C@H]3C[C@H](n4cc(C)c(=O)[nH]c4=O)O[C@@H]3COP(=O)(O)O[C@H]3C[C@H](n4cc(C)c(=O)[nH]c4=O)O[C@@H]3COP(=O)(O)O[C@H]3[C@@H](O)[C@H](n4cnc5c(=O)[nH]c(N)nc54)O[C@@H]3COP(=O)(O)O[C@H]3C[C@H](n4cc(C)c(=O)[nH]c4=O)O[C@@H]3COP(=O)(O)O[C@H]3[C@@H](O)[C@H](n4ccc(N)nc4=O)O[C@@H]3COP(=O)(O)O[C@H]3[C@@H](O)[C@H](n4cnc5c(N)ncnc54)O[C@@H]3COP(=O)(O)O[C@H]3C[C@H](n4cc(C)c(=O)[nH]c4=O)O[C@@H]3COP(=O)(O)O[C@H]3[C@@H](O)[C@H](n4cnc5c(N)ncnc54)O[C@@H]3COP(=O)(O)O[C@H]3[C@@H](O)[C@H](n4ccc(N)nc4=O)O[C@@H]3COP(=O)(O)O[C@H]3[C@@H](O)[C@H](n4ccc(N)nc4=O)O[C@@H]3COP(=O)(O)O[C@H]3[C@@H](O)[C@H](n4ccc(N)nc4=O)O[C@@H]3COP(=O)(O)O[C@H]3[C@@H](O)[C@H](n4cnc5c(=O)[nH]c(N)nc54)O[C@@H]3COP(=O)(O)O[C@H]3C[C@H](n4cc(C)c(=O)[nH]c4=O)O[C@@H]3COP(=O)(O)O[C@H]3[C@@H](O)[C@H](n4cnc5c(N)ncnc54)O[C@@H]3CO)O2)c(=O)[nH]c1=O (some centres not stated) | – | 64.1 °C | – |
| CSCCc1nc(N)nc2c1ncn2[C@H]1C[C@H](OP(=O)(O)OC[C@H]2O[C@@H](n3cc(C)c(=O)[nH]c3=O)C[C@@H]2OP(=O)(O)OC[C@H]2O[C@@H](n3cc(C)c(=O)[nH]c3=O)C[C@@H]2OP(=O)(O)OC[C@H]2O[C@@H](n3cnc4c(=O)[nH]c(N)nc43)[C@H](O)[C@@H]2OP(=O)(O)OC[C@H]2O[C@@H](n3cnc4c(N)ncnc43)[C@H](O)[C@@H]2OP(=O)(O)OC[C@H]2O[C@@H](n3cnc4c(=O)[nH]c(N)nc43)[C@H](O)[C@@H]2OP(=O)(O)OC[C@H]2O[C@@H](n3ccc(N)nc3=O)[C@H](O)[C@@H]2OP(=O)(O)OC[C@H]2O[C@@H](n3cnc4c(N)ncnc43)[C@H](O)[C@@H]2OP(=O)(O)OC[C@H]2O[C@@H](n3cnc4c(N)ncnc43)[C@H](O)[C@@H]2OP(=O)(O)OC[C@H]2O[C@@H](n3cc(C)c(=O)[nH]c3=O)C[C@@H]2OP(CCC#N)N(C(C)C)C(C)C)[C@@H](COP(=O)(O)O[C@H]2C[C@H](n3cc(C)c(=O)[nH]c3=O)O[C@@H]2COP(=O)(O)O[C@H]2[C@@H](O)[C@H](n3ccc(N)nc3=O)O[C@@H]2COP(=O)(O)O[C@H]2[C@@H](O)[C@H](n3cnc4c(N)ncnc43)O[C@@H]2COP(=O)(O)O[C@H]2C[C@H](n3cc(C)c(=O)[nH]c3=O)O[C@@H]2COP(=O)(O)O[C@H]2[C@@H](O)[C@H](n3cnc4c(N)ncnc43)O[C@@H]2COP(=O)(O)O[C@H]2[C@@H](O)[C@H](n3ccc(N)nc3=O)O[C@@H]2COP(=O)(O)O[C@H]2[C@@H](O)[C@H](n3ccc(N)nc3=O)O[C@@H]2COP(=O)(O)O[C@H]2[C@@H](O)[C@H](n3ccc(N)nc3=O)O[C@@H]2COP(=O)(O)O[C@H]2[C@@H](O)[C@H](n3cnc4c(=O)[nH]c(N)nc43)O[C@@H]2COP(=O)(O)O[C@H]2C[C@H](n3cc(C)c(=O)[nH]c3=O)O[C@@H]2COP(=O)(O)O[C@H]2[C@@H](O)[C@H](n3cnc4c(N)ncnc43)O[C@@H]2CO)O1 (some centres not stated) | – | 53.3 °C | inactive |

The remaining lines, values ahead:

| Activity (Nucleic Acid [1]) | Tm (Nucleic Acid [2]) | Activity (Nucleic Acid [3]) | Structure (SMILES) |
| --- | --- | --- | --- |
| Active | – | – | CSCCc1nc(N)nc2c1ncn2CC[C@H]1C[C@H](OP(=O)(O)OC[C@H]2O[C@@H](n3cc(C)c(=O)[nH]c3=O)C[C@@H]2OP(=O)(O)OC[C@H]2O[C@@H](n3cnc4c(N)ncnc43)[C@H](O)[C@@H]2OP(=O)(O)OC[C@H]2O[C@@H](n3cc(C)c(=O)[nH]c3=O)C[C@@H]2OP(CCC#N)N(C(C)C)C(C)C)[C@@H](COP(=O)(O)O[C@H]2C[C@H](n3cc(C)c(=O)[nH]c3=O)O[C@@H]2COP(=O)(O)O[C@H]2C[C@H](n3cc(C)c(=O)[nH]c3=O)O[C@@H]2COP(=O)(O)O[C@H]2[C@@H](O)[C@H](n3cnc4c(N)ncnc43)O[C@@H]2COP(=O)(O)O[C@H]2[C@@H](O)[C@H](n3cnc4c(N)ncnc43)O[C@@H]2COP(=O)(O)O[C@H]2[C@@H](O)[C@H](n3cnc4c(N)ncnc43)O[C@@H]2COP(=O)(O)O[C@H]2[C@@H](O)[C@H](n3ccc(N)nc3=O)O[C@@H]2COP(=O)(O)O[C@H]2C[C@H](n3cc(C)c(=O)[nH]c3=O)O[C@@H]2COP(=O)(O)O[C@H]2[C@@H](O)[C@H](n3cnc4c(N)ncnc43)O[C@@H]2COP(=O)(O)O[C@H]2[C@@H](O)[C@H](n3cnc4c(=O)[nH]c(N)nc43)O[C@@H]2COP(=O)(O)O[C@H]2C[C@H](n3cc(C)c(=O)[nH]c3=O)O[C@@H]2COP(=O)(O)O[C@H]2[C@@H](O)[C@H](n3ccc(N)nc3=O)O[C@@H]2COP(=O)(O)O[C@H]2[C@@H](O)[C@H](n3cnc4c(N)ncnc43)O[C@@H]2COP(=O)(O)O[C@H]2C[C@H](n3cc(C)c(=O)[nH]c3=O)O[C@@H]2COP(=O)(O)O[C@H]2[C@@H](O)[C@H](n3cnc4c(N)ncnc43)O[C@@H]2COP(=O)(O)O[C@H]2C[C@H](n3cc(C)c(=O)[nH]c3=O)O[C@@H]2CO)O1 (some centres not stated) |
| inactive | – | – | CSCCc1nc(N)nc2c1ncn2[C@H]1C[C@H](OP(=O)(O)OC[C@H]2O[C@@H](n3cc(C)c(=O)[nH]c3=O)C[C@@H]2OP(=O)(O)OC[C@H]2O[C@@H](n3cnc4c(N)ncnc43)[C@H](O)[C@@H]2OP(=O)(O)OC[C@H]2O[C@@H](n3cc(C)c(=O)[nH]c3=O)C[C@@H]2OP(CCC#N)N(C(C)C)C(C)C)[C@@H](COP(=O)(O)O[C@H]2C[C@H](n3cc(C)c(=O)[nH]c3=O)O[C@@H]2COP(=O)(O)O[C@H]2C[C@H](n3cc(C)c(=O)[nH]c3=O)O[C@@H]2COP(=O)(O)O[C@H]2[C@@H](O)[C@H](n3cnc4c(N)ncnc43)O[C@@H]2COP(=O)(O)O[C@H]2[C@@H](O)[C@H](n3cnc4c(N)ncnc43)O[C@@H]2COP(=O)(O)O[C@H]2[C@@H](O)[C@H](n3cnc4c(N)ncnc43)O[C@@H]2COP(=O)(O)O[C@H]2[C@@H](O)[C@H](n3ccc(N)nc3=O)O[C@@H]2COP(=O)(O)O[C@H]2C[C@H](n3cc(C)c(=O)[nH]c3=O)O[C@@H]2COP(=O)(O)O[C@H]2[C@@H](O)[C@H](n3cnc4c(N)ncnc43)O[C@@H]2COP(=O)(O)O[C@H]2[C@@H](O)[C@H](n3cnc4c(=O)[nH]c(N)nc43)O[C@@H]2COP(=O)(O)O[C@H]2C[C@H](n3cc(C)c(=O)[nH]c3=O)O[C@@H]2COP(=O)(O)O[C@H]2[C@@H](O)[C@H](n3ccc(N)nc3=O)O[C@@H]2COP(=O)(O)O[C@H]2[C@@H](O)[C@H](n3cnc4c(N)ncnc43)O[C@@H]2COP(=O)(O)O[C@H]2C[C@H](n3cc(C)c(=O)[nH]c3=O)O[C@@H]2COP(=O)(O)O[C@H]2[C@@H](O)[C@H](n3cnc4c(N)ncnc43)O[C@@H]2COP(=O)(O)O[C@H]2C[C@H](n3cc(C)c(=O)[nH]c3=O)O[C@@H]2CO)O1 (some centres not stated) |

— ChEMBL document CHEMBL1157100, “The alkyl-connected 2-amino-6-vinylpurine (AVP) crosslinking agent for improved selectivity to the cytosine base in RNA” (Bioorg Med Chem, 2010)
